Data as given in ChEMBL document CHEMBL4219242, “Furoxans (Oxadiazole-4 N-oxides) with Attenuated Reactivity are Neuroprotective, Cross the Blood Brain Barrier, and Improve Passive Avoidance Memory” (J Med Chem, 2018).
Calls of active or inactive are those of the source.

Tests used:
PC-12 [1] = assay: Neuroprotective activity against oxygen glucose deprivation-induced cell death in rat PC12 cells assessed as change in cell viability at 10 uM after 24 hrs by MTT assay relative to control; format: functional
Procedure, shortened: (§1)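 Undifferentiated PC12 cells (passage 12−14), 1 × 10^6 plated overnight in DMEM/F12 with 5% FBS and 5% horse serum. OGD: glucose-free HBSS under argon in an anaerobic chamber, 1.5 h at 37 °C. Reoxygenated in fresh growth medium with compound or DMSO vehicle for 24 h at 37 °C. Viability by MTT (0.5 mg/mL, 4 h), DMSO-solubilised, A540. % change vs vehicle control; mean ± SEM, n=3, triplicate experiments.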

PC-12 [2] = assay: Neuroprotective activity against oxygen glucose deprivation-induced cell death in rat PC12 cells assessed as change in cell viability at 25 uM after 24 hrs by MTT assay relative to control; format: functional; procedure, shortened: as §1
PC-12 [3] = assay: Neuroprotective activity against oxygen glucose deprivation-induced cell death in rat PC12 cells assessed as change in cell viability at 1 uM after 24 hrs by MTT assay relative to control; format: functional; procedure, shortened: as §1
Mus musculus [4] = assay: Reversal of scopolamine-induced memory impairment in C57BL/6 mouse assessed as latency time to enter dark compartment at 20 mg/kg, ip administered 60 to 120 mins prior to training followed by scopolamine challenge 30 mins prior to training measured after 24 hrs (reference value: 63.5 +/- 30 sec); format: functional
Procedure, shortened: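 Male C57BL/6 mice, habituated to confirm photophobia, were given the HCl salt (0.1–20 mg/kg ip in 0.9% NaCl/1% DMSO) 60 or 120 min before training, and scopolamine 1 mg/kg ip 30 min before training. Double-trial step-through training used a 0.5 mA, 3 s shock. Latency to enter the dark side was measured 24 h later (cut-off 300 s). n = 8–9; ANOVA with Dunnett's test.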

PC-12 [5] = assay: Cytotoxicity against rat PC12 cells assessed as reduction in cell viability at 50 uM after 24 hrs by MTT assay; format: cell-based; details: pc-12, 24 h
Mus musculus [6] = assay: Effect on CREB phosphorylation in hippocampal tissue of scopolamine-induced C57BL/6 mouse memory deficit model at 20 mg/kg, ip treated for 2 hrs prior to test followed by scopolamine challenge 30 mins prior to test by Western blot analysis; format: organism-based; details: in vivo
Procedure, shortened: (§2)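 C57BL/6 mice (N = 8 per cohort, blinded) received the HCl salt at 20 mg/kg ip (saline/1% DMSO) or vehicle 2 h before sacrifice, and scopolamine at 1 mg/kg ip or saline 30 min before sacrifice. Hippocampal lysates were run on 10−20% Tris-glycine gels and transferred to PVDF. Blots were probed with pCREB Ser133, CREB, p-ERK1/2 Thr202/Tyr204 and ERK1/2 antibodies, normalised to GAPDH and expressed as phospho:total.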

[7] = Ratio of drug uptake in C57BL/6 mouse brain to plasma at 20 mg/kg, ip measured after 1 to 12 hrs by LC-MS/MS analysis; format: ADME, organism-based; details: read-out: BPR
Procedure, shortened: (§3)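 Brain:plasma ratio taken from forebrain and plasma levels in C57BL/6 mice dosed at 20 mg/kg (ip in saline/1% DMSO or po in sesame oil), sampled at 1, 2 or 12 h. Samples extracted by SPE with the d4 internal standard and measured by LC-MS/MS MRM. Mean ± SEM; routes compared by unpaired t test.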

PC-12 [8] = assay: Neuroprotective activity against oxygen glucose deprivation-induced cell death in rat PC12 cells assessed as change in cell viability after 24 hrs by resorufin-dye based assay; format: functional; details: PC-12, 24 h
Procedure, shortened: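 PC12 cells (undifferentiated, passage 12−14) given OGD for 90 min (glucose-free HBSS, argon, 37 °C), then normoxic growth medium with compound at 0.1, 1, 5, 10, 25 or 50 μM for 24 h. PrestoBlue (10%, 30 min) fluorescence at 560/590 nm. Viability as percent change against vehicle-control mean; control plates without OGD were included.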

[9] = Half life in C57BL/6 mouse brain at 20 mg/kg, ip or po measured after 1 to 12 hrs by LC-MS/MS analysis; format: ADME, organism-based
Procedure, shortened: (§4)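 Male C57BL/6 mice (n = 4 per group) given the HCl salt at 20 mg/kg, either by oral gavage in sesame oil or ip in 0.9% NaCl with 1% DMSO. Sacrificed at 1, 2 or 12 h. Plasma (cardiac puncture, K2EDTA) and forebrain homogenate underwent solid-phase extraction with the d4 internal standard, then LC-MS/MS MRM quantitation against a spiked-brain calibration curve. Concentrations normalised to tissue weight; duplicate LC runs.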

[10] = Drug uptake in C57BL/6 mouse brain at 20 mg/kg, ip or po measured after 1 to 12 hrs by LC-MS/MS analysis; format: ADME, organism-based; details: in vivo; procedure, shortened: as §4
[11] = Drug uptake in cytosol of rat PC12 cells at 25 after 24 hrs under oxygen glucose deprivation condition by LC-MS/MS analysis; format: ADME, subcellular, PC-12
Procedure, shortened: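 After OGD (as in the neuroprotection assay), 1×10^6 PC12 cells were exposed to analyte at 25 μM for 24 h; a non-OGD plate served as control. Medium and cytosolic fractions (HEPES/NP-40 lysis buffer, 15 min at 0 °C, centrifuged) were diluted in 2% formic acid, spiked with the deuterated/nondeuterated partner as internal standard, and analysed by UPLC-MS/MS (MRM). AUCs were normalised to the internal standard.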

PC-12 [12] = assay: Neuroprotective activity against oxygen glucose deprivation-induced cell death in rat PC12 cells assessed as reduction in cell viability at 50 uM after 24 hrs by MTT assay; format: functional, cell-based
Mus musculus [13] = assay: Effect on Erk phosphorylation in hippocampal tissue of scopolamine-induced C57BL/6 mouse memory deficit model at 20 mg/kg, ip treated for 2 hrs prior to test followed by scopolamine challenge 30 mins prior to test by Western blot analysis; format: organism-based; details: in vivo; procedure, shortened: as §2
[14] = Half life in C57BL/6 mouse plasma at 20 mg/kg, ip or po measured after 1 to 12 hrs by LC-MS/MS analysis; format: ADME, organism-based; procedure, shortened: as §4
[15] = Stability of the compound in pH 7.4 PBS buffer at 250 uM after 2 to 12 hrs in presence of excess free thiols by HPLC-PDA analysis; format: physicochemical; details: pH 7.4, 250 µM
Procedure, shortened: (§5)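 Compound (250 μM) or N-ethylmaleimide control (250 μM) incubated with or without N-acetylcysteine (5 mM) in 50 mM PBS, pH 7.4, at 37 °C. Aliquots taken at 2 and 12 h were analysed by HPLC-PDA. Peak AUC at each analyte's λmax gave the remaining starting material.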

PC-12 [16] = assay: Neuroprotective activity against oxygen glucose deprivation-induced cell death in rat PC12 cells assessed as change in cell viability at 10 to 50 uM after 24 hrs cotreated with sGC inhibitor ODQ by MTT assay; format: functional, cell-based
Procedure, shortened: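 OGD-exposed PC12 cells (90 min glucose-free HBSS under argon, 37 °C) treated for 24 h with compound with or without the sGC inhibitor ODQ (10 μM). MTT viability read-out (0.5 mg/mL, 4 h, A540). Mean ± SEM (n = 3) of duplicate experiments; one-way ANOVA with Dunnett's test against vehicle.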

[17] = Drug uptake in C57BL/6 mouse plasma at 20 mg/kg, ip or po measured after 1 to 12 hrs by LC-MS/MS analysis; format: ADME, organism-based; details: in vivo; procedure, shortened: as §4
Mus musculus [18] = assay: Effect on CREB phosphorylation in C57BL/6 mouse forebrain at 20 mg/kg, ip or po measured after 1 to 12 hrs by ELISA; format: organism-based; details: in vivo
[19] = Ratio of drug uptake in C57BL/6 mouse brain to plasma at 20 mg/kg, po measured after 1 to 12 hrs by LC-MS/MS analysis; format: ADME, organism-based; details: read-out: BPR; procedure, shortened: as §3
[20] = Thiol reactivity of the compound in pH 7.4 PBS buffer at 250 uM after 2 to 12 hrs by HPLC-PDA analysis; format: physicochemical; details: pH 7.4, 250 µM; procedure, shortened: as §5

| SMILES | Activity (PC-12 [1]) | Activity (PC-12 [2]) | Activity (PC-12 [3]) | also measured |
| --- | --- | --- | --- | --- |
| CC1CCN(Cc2no[n+]([O-])c2-c2ccc(Cl)cc2)CC1 | 19% | 4% | -10% |  |
| CC1CCN(Cc2no[n+]([O-])c2-c2ccccc2)CC1 | 6% | -11% | -21% |  |
| [2H]C1([2H])CC(C)CC([2H])([2H])N1Cc1c(-c2ccc(F)cc2)no[n+]1[O-] | 6% | -1% | 11% |  |
| CC1CCN(Cc2no[n+]([O-])c2-c2ccc(OC(F)F)cc2)CC1 | 61% | 53% | 67% |  |
| CC1CCN(Cc2no[n+]([O-])c2-c2ccc(C(F)(F)F)cc2)CC1 | -16% | -22% | 2% |  |
| CC1CCN(Cc2c(-c3ccc(F)cc3)no[n+]2[O-])CC1 | 11% | 5% | 11% |  |
| CC1CCN(Cc2no[n+]([O-])c2-c2ccc(F)cc2)CC1 | 46% | 41% | -3% | Time (Mus musculus [4]): 237 s; Activity (PC-12 [5]): Non-Toxic; Activity (Mus musculus [6]): Non-Toxic; Kp [7]: 0.68; EC50 (PC-12 [8]): 1900 nM; half-life [9]: 0.833 h; Drug uptake [10]: Active; Drug uptake [11]: Active; Activity (PC-12 [12]): inactive; Activity (Mus musculus [13]): Non-Toxic; half-life [14]: 1.83 h; Stability [15]: Stable; Activity (PC-12 [16]): inactive; Drug uptake [17]: Active; Activity (Mus musculus [18]): Non-Toxic; Kp [19]: 1.49 |
| CC1CCN(Cc2c(-c3ccc(C(F)(F)F)cc3)no[n+]2[O-])CC1 | 10% | 0% | -9% |  |
| COc1ccc(-c2no[n+]([O-])c2CN2CCC(C)CC2)cc1 | 10% | -1% | 14% |  |
| Cc1ccc(-c2no[n+]([O-])c2CN2CCC(C)CC2)cc1 | 12% | 10% | 7% |  |
| CC1CCN(Cc2c(-c3ccc(Cl)cc3)no[n+]2[O-])CC1 | 7% | 25% | 35% |  |
| CC1CCN(Cc2c(-c3ccc(Br)cc3)no[n+]2[O-])CC1 | -2% | 19% | -7% |  |
| COc1ccc(-c2c(CN3CCC(C)CC3)no[n+]2[O-])cc1 | 12% | 5% | 11% |  |
| CC1CCN(Cc2c(-c3ccccc3)no[n+]2[O-])CC1 | 19% | 16% | 9% |  |
| [2H]C1([2H])CC(C)CC([2H])([2H])N1Cc1no[n+]([O-])c1-c1ccc(F)cc1 | 20% | 7% | 8% | Drug uptake [11]: Active |
| CCN1C(=O)C=CC1=O [N-ETHYLMALEIMIDE] |  |  |  | Drug metabolism [20]: Metabolite_Detected |
| CC1CCN(Cc2c(-c3ccc(OC(F)F)cc3)no[n+]2[O-])CC1 | 86% | 108% | 54% |  |
| CC1CCN(Cc2no[n+]([O-])c2-c2ccc(Br)cc2)CC1 | 77% | 96% | 25% |  |
| Cc1ccc(-c2c(CN3CCC(C)CC3)no[n+]2[O-])cc1 | 13% | 8% | 22% |  |
